Here are results for 97 molecules from ChEMBL document CHEMBL4513216, “Probing the Open Global Health Chemical Diversity Library for Multistage-Active Starting Points for Next-Generation Antimalarials” (ACS Infect Dis, 2020).

This data set in a line: Toxicity liver stage against HepG2, at 10uM. Type of data set: cell-based. Also noted: test concentration 10 uM, cell line HepG2-A16-CD81EGFP. The note with it: human, HepG2-A16-CD81EGFP cells; read-out: INHIBITION
Summed up: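 Uninfected HepG2-A16-CD81EGFP cells, 3 × 10^3 per well, 1536-well, plated on prespotted compound at 10 μM final, parasite-free screening media added to match infected plates; puromycin 10 μM positive, DMSO 0.5% negative; run in parallel with 48 h PbLuc assay at 37 °C, 5% CO2; viability by CellTiter-Glo luminescence, normalized to controls.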
Turning to `CNC(C)Cc1ccccc1Sc1ccc(O)cc1` (configuration not stated), the cytotoxicity at 10 µM amounted to 2.73%.

With `CN1CCC(N2CCN3C(=O)NC[C@H]3C2)CC1`, the cytotoxicity at 10 µM came to 2.26%.

On to `CN(C)C(=O)c1cccnc1SCc1ccccc1Cl`, for which the cytotoxicity at 10 µM is 3.25%.

For the molecule `Cc1ccc(C(=O)N2CC(=O)N(Cc3ccco3)CC(O)C2)cc1` (configuration not stated), the cytotoxicity at 10 µM is -0.817%.

Take `O=C(CCc1nc2cc(Br)cnc2[nH]1)NCc1cccnc1`: the cytotoxicity at 10 µM was -0.874%.

Turning to `CC(C)c1sc(Br)nc1C(=O)NCc1cccnc1`, the cytotoxicity at 10 µM was found to be 3.06%.

Turning to `CCOC(=O)CCC(=O)N1CCC(CSCc2ccco2)CC1`, the cytotoxicity at 10 µM was -10.3%.

Take `O=C1CCC2(CCCN(C(=O)c3cccnc3)CC2)N1` (configuration not stated): the cytotoxicity at 10 µM amounted to 6.56%.

Consider `O=C(Cc1ccsc1)N1CCc2ccc(=O)n(CC3CC3)c2CC1`, for which the cytotoxicity at 10 µM is 6.13%.

As for `CN1C(=O)CC(c2ccccc2)C12CCN(C(=O)c1ccc[nH]1)CC2` (configuration not stated), the cytotoxicity at 10 µM was 7.52%.

For `COCCN(C)C(=O)c1nc2c(s1)CCCN2C(=O)C1CC1`, the cytotoxicity at 10 µM was -143%.

Take `O=C(Cn1cc(C(=O)O)ccc1=O)NCc1ccc(F)c(Cl)c1`: the cytotoxicity at 10 µM is -5.88%.

As for `CCC1=N[C@@]2(CC[C@@H]3CN(S(=O)(=O)CC)C[C@@H]32)C(=O)N1CC(C)C`, the cytotoxicity at 10 µM is -0.0582%.

Regarding `Cc1nn(Cn2ccc(C(=O)N3CCOCC3)n2)c(C)c1Cl`, the cytotoxicity at 10 µM was -0.112%.

Consider `Cc1nn(C)c2cn(C(C)C(=O)NCc3cccnc3)nc12` (configuration not stated), for which the cytotoxicity at 10 µM was 5.55%.

As to `Cc1cccnc1C(Cc1ccsc1)NCc1cnc(N(C)C)nc1` (configuration not stated), the cytotoxicity at 10 µM is 5.24%.

On to `CC(NCCCN1CCCC1=O)c1ccc(F)cc1N(C)C` (configuration not stated), for which the cytotoxicity at 10 µM was -2.78%.

With `Cc1ccc(O)c(C(=O)NCCS(=O)(=O)Cc2ccccc2)c1`, the cytotoxicity at 10 µM turned out to be 4.57%.

Consider `CN1CCOC(C(=O)Nc2nnc(Cc3ccc(F)cc3)[nH]2)C1` (configuration not stated), for which the cytotoxicity at 10 µM was -4.95%.

Turning to `Cc1ccc(C2CSCCN2C(=O)c2ccncc2)cc1` (configuration not stated), the cytotoxicity at 10 µM was determined as 2.96%.

Turning to `O=C(Nc1cccnc1)NC1(c2cccc(F)c2)CC1`, the cytotoxicity at 10 µM came to 1.41%.

For `COc1ccc(NC(=O)CN2CCS(=O)(=O)CC2)cn1`, the cytotoxicity at 10 µM was found to be 11.8%.

In the case of `CC(C)OCCS(=O)(=O)NC1CCN(C2CCCC2)C1` (configuration not stated), the cytotoxicity at 10 µM stood at 1.68%.

Take `CCc1nnsc1C(=O)N1CCOC(c2nc(C(C)C)n[nH]2)C1` (configuration not stated): the cytotoxicity at 10 µM came to 1.23%.

As for `CCN(CC)C(CNC(=O)c1ccc(-n2cncn2)cc1)c1ccsc1` (configuration not stated), the cytotoxicity at 10 µM is -141%.

Regarding `CCc1nc(CC)n(CC(=O)N(CC)CC)n1`, the cytotoxicity at 10 µM was 3.1%.

With `Cc1cc(C2CCCN(C(=O)COc3ccc(F)cc3)C2)n[nH]1` (configuration not stated), the cytotoxicity at 10 µM was found to be 3.59%.

Consider `Cc1nc(-c2cnn(C)c2)sc1C(=O)NCc1cccc(CN(C)C)c1`, for which the cytotoxicity at 10 µM stood at 2.46%.

Take `CCOCCCC(=O)N1CCN(c2cccc(OC)c2)C(C)C1` (configuration not stated): the cytotoxicity at 10 µM was 0.0272%.

With `CC(=O)N1CCN(C(=O)c2cnc(OC(C)C)c(Cl)c2)CC1`, the cytotoxicity at 10 µM was -4.36%.

`COc1ccc2c(c1)CN(CC(=O)NC1CCCC1)CC2`: the cytotoxicity at 10 µM is -1.77%.

As for `O=C(NCCCNC(=O)c1ccc(F)cc1F)c1cccc(O)c1`, the cytotoxicity at 10 µM was determined as 2.9%.

Turning to `Cc1cc(C(=O)Nc2cccn(Cc3ccc(F)cc3)c2=O)on1`, the cytotoxicity at 10 µM stood at 5.38%.

Turning to `COCCn1cc(NCc2cccc3cn[nH]c23)cn1`, the cytotoxicity at 10 µM is -3.31%.

Consider `O=C(Cc1csc(N2CCNC2=O)n1)NC1(c2ccccc2)CCC1`, for which the cytotoxicity at 10 µM is -135%.

Consider `COc1ccc(CC(=O)N2CCC(c3n[nH]c(C4CC4)n3)CC2)cc1`, for which the cytotoxicity at 10 µM is -14.6%.

As for `Cc1sc2nc(SC(C)c3nc(C(C)C)no3)nc(N)c2c1C` (configuration not stated), the cytotoxicity at 10 µM was -2.4%.

In the case of `N#Cc1ccc(S(=O)(=O)N2CC(CC(=O)O)c3ccccc32)cc1` (configuration not stated), the cytotoxicity at 10 µM came out at 0.513%.

`CCc1nc(CN2CCCCC2C(N)=O)cs1` (configuration not stated): the cytotoxicity at 10 µM was -7.96%.

Take `CN(CCC(F)(F)F)Cc1nc2ccccc2c(=O)[nH]1`: the cytotoxicity at 10 µM was -5.61%.

With `c1ccc2nc(N3CCCC(Cn4cncn4)C3)cnc2c1` (configuration not stated), the cytotoxicity at 10 µM worked out at 5.46%.

On to `Cc1cccc(CCC(=O)N2CCOCC2c2c(C)n[nH]c2C)c1` (configuration not stated), for which the cytotoxicity at 10 µM was -13.3%.

As for `CCN1CC(C(=O)NCc2ccnc(-n3ccnc3C)c2)CC1=O` (configuration not stated), the cytotoxicity at 10 µM is -25.5%.

For `CC(=O)N1CCCC1c1nnc2n1CCCCC2` (configuration not stated), the cytotoxicity at 10 µM turned out to be 4.31%.

Regarding `O=C(C1CCOCC1)N1CCc2ncc(CN3CCCCC3)n2CC1`, the cytotoxicity at 10 µM was -78.4%.

With `Cn1cc(N2CCC3(CCCN(Cc4ccoc4)C3)C2=O)cn1` (configuration not stated), the cytotoxicity at 10 µM is -77%.

Consider `COc1c(C)cc(S(=O)(=O)NCC2CNCCOC2)cc1C` (configuration not stated), for which the cytotoxicity at 10 µM is -3.53%.

For the molecule `CCCn1nccc1C(=O)N1CCN(C(=O)C2CC2)[C@@H]2CS(=O)(=O)C[C@@H]21`, the cytotoxicity at 10 µM came out at 4.05%.

Take `CCN(CCn1cccn1)Cc1nc(-c2cccc(C)c2)oc1C`: the cytotoxicity at 10 µM was found to be 0.0489%.

`Cn1nccc1C(=O)N1CCN(C(=O)C2CCC2)[C@@H]2CS(=O)(=O)C[C@@H]21`: the cytotoxicity at 10 µM is 4.86%.

In the case of `Cc1noc([C@@H]2CCCN2C(=O)C2CCN(CC(N)=O)CC2)n1`, the cytotoxicity at 10 µM amounted to 3.96%.

`Cc1nc(C(C)NCc2cc(O)c3cccc(F)c3n2)cs1` (configuration not stated): the cytotoxicity at 10 µM came out at 8.33%.

`CCc1cc(N(C)Cc2ccno2)n2nc(C)c(C)c2n1`: the cytotoxicity at 10 µM worked out at 1.35%.

For the molecule `N#Cc1c(N)nc2c(c1-c1c[nH]nc1C1CCCCC1)CC(N)CC2` (configuration not stated), the cytotoxicity at 10 µM was -3.06%.

As for `CC1CN(Cc2ccccc2Cn2cccn2)CCN1C` (configuration not stated), the cytotoxicity at 10 µM was -132%.

Take `COc1ccc(-c2ccccc2CCN)c(OC)c1`: the cytotoxicity at 10 µM amounted to 8.95%.

On to `CCNC(=O)C1CCN(c2nccc(C3CCCC3)n2)C1` (configuration not stated), for which the cytotoxicity at 10 µM is -5.6%.

For `O=C(O)c1coc(COc2cccc3cnccc23)n1`, the cytotoxicity at 10 µM is -110%.

On to `CN(CCn1cnc(-c2ccccc2)c1-c1ncc[nH]1)S(C)(=O)=O`, for which the cytotoxicity at 10 µM was 1.87%.

In the case of `Cc1csc2c(=O)n(CCN3CCC(c4ccccc4)CC3)cnc12`, the cytotoxicity at 10 µM stood at 1.2%.

In the case of `Cc1cc(N2CCN(C(=O)c3cnn(C(C)C)c3)CC2)nc(N)n1`, the cytotoxicity at 10 µM is -2.82%.

Take `CNC(=O)C1CCN(Cc2nc(-c3ccc(SC)cc3)oc2C)C1` (configuration not stated): the cytotoxicity at 10 µM was -0.465%.

With `COc1ccc(C(C(=O)O)N2CCC(O)(c3cccnc3)CC2)cc1Cl` (configuration not stated), the cytotoxicity at 10 µM was found to be 4.57%.

Consider `CCCS(=O)(=O)N1CCN(c2cc(-n3ccnc3)nc(C)n2)CC1`, for which the cytotoxicity at 10 µM was -1.89%.

In the case of `CC(=O)Nc1ccc(-c2ccccc2CCN)cc1`, the cytotoxicity at 10 µM amounted to 3.61%.

For `Cc1[nH]ccc1C(=O)N1CCN(C)C2(CCC(=O)N(C)CC2)C1` (configuration not stated), the cytotoxicity at 10 µM amounted to 5.95%.

Regarding `CC(C(=O)NCCN1CCOCC1)n1cncn1` (configuration not stated), the cytotoxicity at 10 µM was -2.85%.

Consider `O=C(CCS(=O)(=O)C1CCCC1)NCc1ccccc1Cn1cncn1`, for which the cytotoxicity at 10 µM was -4.9%.

In the case of `Cc1nccn1-c1cc(CNC(=O)NCC2CCCO2)ccn1` (configuration not stated), the cytotoxicity at 10 µM is -7.9%.

In the case of `CC(C)CN1CC(C(=O)NCCOc2ccc3c(c2)OCO3)CC1=O` (configuration not stated), the cytotoxicity at 10 µM was -1.39%.

Regarding `Cc1cc(C)n(C2CCCN(C(=O)c3ccc(N(C)C)nc3)C2)n1` (configuration not stated), the cytotoxicity at 10 µM was -4.26%.

As to `COc1ccc(OC)c(CNCc2ccnc(N3CCOCC3)c2)c1`, the cytotoxicity at 10 µM was found to be 1.27%.

With `C=C(C)CN(CC)C(=O)CN(C)C1CCc2ccccc21` (configuration not stated), the cytotoxicity at 10 µM was -11.6%.

Consider `Cc1nn(C)c(C)c1C1CCCN1C(=O)c1cnc2onc(C)c2c1` (configuration not stated), for which the cytotoxicity at 10 µM was -8.48%.

As for `FC(F)(F)Cn1ccnc1CNCC1CCCN1c1cccnn1` (configuration not stated), the cytotoxicity at 10 µM was -26.6%.

Regarding `COCCN(Cc1nc2c(cnn2C)c(=O)[nH]1)C(C)c1ccccc1` (configuration not stated), the cytotoxicity at 10 µM is -1.47%.

For the molecule `O=C(NCCN1CCCCC1)c1ccn(-c2ccc(F)cc2)n1`, the cytotoxicity at 10 µM is -8.05%.

On to `Cc1nc(C)n(C2CCCN(C(=O)c3ccn(C(C)C)n3)C2)n1` (configuration not stated), for which the cytotoxicity at 10 µM was -22.6%.

In the case of `Cc1cnn(CC2CN(Cc3cccc(OCC(N)=O)c3)CCO2)c1` (configuration not stated), the cytotoxicity at 10 µM is -7.18%.

As for `CC(C)(O)CN1CCN(C(=O)c2cc(Cl)cc3cccnc23)CC1`, the cytotoxicity at 10 µM was -7.93%.

On to `COc1ccc(F)cc1CN1CCCC(c2cc(C(N)=O)[nH]n2)C1` (configuration not stated), for which the cytotoxicity at 10 µM was found to be 0.313%.

Take `CCN1CCCC(CNC(=O)C2(c3cccc(Cl)c3)CC2)C1` (configuration not stated): the cytotoxicity at 10 µM was -2.77%.

In the case of `COCCOc1ccccc1CNCc1c(C)nn(C)c1N(C)C`, the cytotoxicity at 10 µM is -5.65%.

As to `O=C(c1cc(F)ccc1F)C1CCN(C(=O)c2ccc(=O)[nH]n2)CC1`, the cytotoxicity at 10 µM was 3.42%.

Consider `CC(C)COC(C)C(=O)NCc1ccc(OC(C)C)nc1` (configuration not stated), for which the cytotoxicity at 10 µM turned out to be 2.12%.

On to `Cc1nc(CN2CCCC(N(C)Cc3cscn3)C2)no1` (configuration not stated), for which the cytotoxicity at 10 µM came to 16.8%.

As for `CN1CCCC(c2ccc(N3CCOCC3)cn2)C1` (configuration not stated), the cytotoxicity at 10 µM was -6.47%.

`CNCc1ccc([C@@H]2CN(C(C)=O)C[C@H]2C(N)=O)cc1`: the cytotoxicity at 10 µM was 5.32%.

Turning to `CC(=O)N1CCN(Cc2cccs2)CC2(CC(=O)N(C)C2)C1` (configuration not stated), the cytotoxicity at 10 µM came out at 1.7%.

As for `CN(C)C(=O)N1CCC[C@]2(C(=O)N(C)C)CN(c3ccccn3)C[C@@H]2C1`, the cytotoxicity at 10 µM amounted to 7.13%.

On to `Cc1ccc(CN2CCC[C@@H]3CN(C(=O)c4ccco4)C[C@@H]32)o1`, for which the cytotoxicity at 10 µM worked out at 8.83%.

Take `CNCCc1nc2cc(F)ccc2[nH]1`: the cytotoxicity at 10 µM turned out to be 22%.

Consider `CC(C)NC(=O)CC1CC2(CCN(CC3CC3)CC2)Oc2ccccc21` (configuration not stated), for which the cytotoxicity at 10 µM is -2.42%.

On to `c1ccc(CN2CCc3nnc(CN4CCCCC4)n3CC2)nc1`, for which the cytotoxicity at 10 µM came out at 3.73%.

On to `CCc1ccc(CN2C[C@@H](c3nc(C)no3)C[C@H]3OCC[C@H]32)o1`, for which the cytotoxicity at 10 µM was -75.8%.

Take `Cn1ccc(CN2CCOCC23CCNCC3)n1`: the cytotoxicity at 10 µM was determined as 6.77%.

As to `C=c1occc1=C1NC(c2cccc(CN3CCOCC3)c2)=NO1`, the cytotoxicity at 10 µM is -5.92%.
